Screening results: PubChem, Broad Institute
The list is not random: actives were taken first. Their share in the collection is about 3.1%.
miR-122 sensor: blocks miR-122 activity in Huh7 sensor cells. AID 602342. actives 0.3% (n = 340,000). Huh7 miR-122 Renilla luciferase sensor, 48 h; neutral wells = 0, positive control = 100. activation (reporter increase), % at 12.5 µM;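 active = mean replicate activation score at least 90 and every replicate individually at or above 90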;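 note: higher luciferase means less miR-122 activity so hits act as miR-122 inhibitors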
DENV2 CPE: protects cells from dengue virus 2 cytopathic effect | DENV2-infected cells, cytopathic effect rescue, plate reader | CPE inhibition, % at 9.99 µM | actives 1.7% (n = 350,000) | AID 651640; in the data active = CPE inhibition above about 20%, passing the limit was not always enough; tested in BHK-21 cells;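 note: 0% = median of neutral control wells and 100% = median of positive control wells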
E-selectin induc: E-selectin induction on HUVECs. P16581. HUVEC E-selectin immunofluorescence imaging; normalized: neutral wells 0, TNF-alpha wells 100. activation, % at 7.58 µM. actives 0.37% (n = 260,000). AID 686992;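 active = mean E-selectin-positive cell signal at least 10% of the positive control, reached in at least 60% of replicates, without over 20% cell loss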
Target sequence (P16581 whole entry, looked up): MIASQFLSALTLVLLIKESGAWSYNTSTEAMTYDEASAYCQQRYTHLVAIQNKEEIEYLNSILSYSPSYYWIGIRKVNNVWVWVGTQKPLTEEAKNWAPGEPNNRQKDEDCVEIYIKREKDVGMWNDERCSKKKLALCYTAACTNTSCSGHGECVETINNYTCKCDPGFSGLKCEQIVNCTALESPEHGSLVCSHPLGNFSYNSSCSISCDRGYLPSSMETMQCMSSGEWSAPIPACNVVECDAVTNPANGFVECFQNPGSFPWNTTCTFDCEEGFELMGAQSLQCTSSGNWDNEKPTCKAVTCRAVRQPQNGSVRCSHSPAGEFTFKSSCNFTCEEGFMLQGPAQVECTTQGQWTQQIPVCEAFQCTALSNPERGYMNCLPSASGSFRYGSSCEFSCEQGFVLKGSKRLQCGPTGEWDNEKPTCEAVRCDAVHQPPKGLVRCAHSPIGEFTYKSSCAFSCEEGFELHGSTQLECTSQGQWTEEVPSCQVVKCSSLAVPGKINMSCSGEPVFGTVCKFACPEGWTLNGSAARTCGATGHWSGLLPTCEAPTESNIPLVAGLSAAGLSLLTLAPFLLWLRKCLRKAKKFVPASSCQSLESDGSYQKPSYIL
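Assay system: HUVEC, human umbilical vein endothelial cells / Amount: 3,000 HUVEC/well / Controls: TNF-alpha positive control, DMSO neutral control / Compound dosing: single concentration / Medium: EGM-2 over gelatin coat / Evaluation: percent E-selectin-positive cells / Signal: immunofluorescence imaging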
Ecoli rRNA inh: inhibitors of bacterial rRNA selective over humanized ribosomes. E. coli WT GFP vs humanized-ribosome RFP mutants, fluorescence, 24 h; hits give low values; DMSO median 0, no signal -100. GFP signal change (wild-type ribosome), % (test concentration not listed). actives 1.6% (n = 350,000);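 active = significant combined selectivity score with lowered wild-type GFP, culture density cut under 30%, mutant RFP and density less affected; inactive = any of these conditions unmet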
Cneo AK release: causes C. neoformans cell lysis; actives 0.2% (n = 360,000); adenylate kinase release luminescence, 4 h; normalised: neutral wells 0, clomiphene wells 100; AID 651654; lysis activity, % at 15 µM;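 active = mean lysis activity across replicates of at least 80%, whatever share of replicates individually reach that level; inactive = mean lysis activity below 80%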
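Test system: log-phase Cryptococcus neoformans yeast cells. Input: 5 × 10^6 yeast cells/mL. Medium: fresh YPD growth medium. Doses: single dose. Incubation: static 4 h at 37 °C with compound, 1 h detection. Measured by: luminescent adenylate kinase detection reagent. Read-out: signal increase indicating cell lysis. Benchmarks: Clomiphene.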
An asterisk follows results filed as active; nt = not tested or not shown; ! = a repeat was not active; [ ] = remark or other dose.

SMILES	miR-122 sensor	DENV2 CPE	E-selectin induc	Ecoli rRNA inh	Cneo AK release
CCC(=O)N[C@H]1CC[C@H](CCNC(=O)Nc2ccc(C(F)(F)F)cc2)O[C@@H]1CO	-8.8[16.7 µM]	6.5	-0.2	-57.4	-3.2
COc1ccc(CNc2ccc(C)c(C)c2)c(OC)c1OC	nt	nt	2.0	-20.2*	nt
Brc1ccc(-c2noc(CCc3ccccc3)n2)o1	1.0	56.2*	0.0	0.0	-1.1
COc1ccc(OC)c(NC(=O)NNS(=O)(=O)c2ccc(C)cc2C)c1	-8.1	23.4*	-1.3	2.8	1.8
C/C=C/c1ccc2c(c1)O[C@H](CN(C)S(=O)(=O)c1ccc(F)cc1)[C@H](C)CN([C@@H](C)CO)S2(=O)=O	11.1[16.7 µM]	18.3	-0.1	-0.6	-1.4
Cc1[nH]c2ccccc2c1CN1CCN(c2ccccn2)CC1	0.1	-1.4	0.5	-13.9	-1.9
CC(=O)Nc1cccc2c1O[C@H](CN(C)C(C)=O)[C@H](C)CN(C)C2=O	nt	nt	nt	0.5	nt
C/C(N)=C(/C#N)C(=O)COC(=O)c1cc2c(s1)CCC(C)C2 (centres undefined)	nt	7.1	nt	-28.5*	nt
C[C@@H]1CN([C@@H](C)CO)C(=O)c2cccc(NS(=O)(=O)c3cn(C)cn3)c2O[C@H]1CN(C)C(=O)Nc1ccc2c(c1)OCO2	-7.3[16.7 µM]	-4.0	283.4*	4.4	0.2
COCC#Cc1cnc2c(c1)C(=O)N([C@H](C)CO)C[C@H](C)[C@H](CN(C)C)O2	3.0[16.7 µM]	7.4	0.6	3.9	-2.5
CCOC(=O)c1[nH]c2ccccc2c1NC(=O)c1ccc(Br)o1	22.2	0.3	nt	-19.1*	1.0
COc1cccc(NC(=O)N(C)C[C@@H]2OCc3cn(nn3)CCCC(=O)N([C@H](C)CO)C[C@@H]2C)c1	-3.2[16.7 µM]	nt	0.4	-0.5	nt
C[C@H](CO)N1C[C@H](C)[C@@H](CN(C)S(=O)(=O)c2cccs2)Oc2ccc(NC(=O)Nc3ccc4c(c3)OCO4)cc2CC1=O	-2.6[16.7 µM]	-5.5	-1.5	-2.4	0.8
COc1ccc(C#Cc2ccc3c(c2)[C@@H]2[C@@H](CCN2C(=O)C2CC2)[C@H](CO)N3)cc1	nt	-10.5	0.4	-3.1	nt
COc1ccc(S(=O)(=O)NNC(=O)c2cccs2)cc1	nt	0.2	2.1	14.4	-1.7
C[C@@H]1CN([C@H](C)CO)S(=O)(=O)c2ccc(C#Cc3ccccc3)cc2O[C@H]1CN(C)C(=O)CN(C)C	-6.7[16.7 µM]	24.3*	-0.3	-3.2	10.4
O=C(c1cccnc1)N1CC(=O)N2[C@H](CO)[C@@H](c3ccc(/C=C/c4ccccc4)cc3)[C@@H]2C1	nt	8.4	-0.6	-0.3	nt
O=C(CC(F)(F)F)N1C[C@H]2[C@@H](c3ccccc31)[C@@H](CO)N2C(=O)C1CCCC1	0.0[16.7 µM]	-0.2	0.1	4.6	-6.9
C[C@@H]1CCCCO[C@H](CN(C)Cc2ccncc2)[C@H](C)CN([C@@H](C)CO)C(=O)c2cc(NS(=O)(=O)c3cn(C)cn3)ccc2O1	6.3[16.7 µM]	7.2	0.0	4.5	0.4
COc1ccc(-n2cc(-c3ccccc3)c3c(NCCCN4CCOCC4)ncnc32)cc1	nt	-7.2	-0.1	-55.5	nt
O=C(NC1CCCC1)[C@@H]1[C@@H](CO)[C@@H]2Cn3c(ccc(-c4ccccc4)c3=O)[C@H]1N2CCc1ccccc1	nt	6.6	-1.4	-9.9	-1.6
C[C@H](CO)N1C[C@H](C)[C@@H](CN(C)C(=O)C2CC2)Oc2cc(C#Cc3ccccc3)ccc2S1(=O)=O	27.4[16.7 µM]	174.4*	0.1	-4.5	-3.0
O=C1c2ccccc2C(Nc2ccc(F)c(Cl)c2)N1Cc1ccco1 (centres undefined)	-5.4	35.7*	-0.1	-2.1	-0.9
O=C(c1ccccn1)N1CC[C@@H]2[C@H]1c1cc(-c3ccc(F)cc3)ccc1N[C@@H]2CO	2.2[16.7 µM]	6.2	2.1	-8.4	51.2
Cn1c(C(=O)NCc2cccnc2)cc2sccc21	-10.8	-4.0	nt	2.1	-1.1
SMILES	miR-122 sensor	DENV2 CPE	E-selectin induc	Ecoli rRNA inh	Cneo AK release
CC(C)CCNC(=O)[C@H](CSCc1ccccc1)N1Cc2ccccc2C1=O	19.1	-2.0	nt	-6.8	-0.5
C[C@H](CO)N1C[C@H](C)[C@H](CN(C)C(=O)CC2CC2)Oc2cc(C3=CCCC3)ccc2S1(=O)=O	3.3[16.7 µM]	18.8	-0.1	-4.3	45.1
CC(C)CC#Cc1ccc2c(c1)O[C@@H](CN(C)Cc1cccnc1)[C@@H](C)CN([C@H](C)CO)S2(=O)=O	-1.6[16.7 µM]	8.5	0.2	-10.4	11.1
C=C1CC[C@@H]2[C@](C)(CO)[C@H](O)CC[C@@]2(C)[C@@H]1/C=C/C1=CCOC1=O	-9.2	0.6	1.4	-23.1*	0.0
COc1ccc(NC(=O)N2CCCCN3[C@H](C2)[C@@H](c2ccc(C#Cc4ccccc4)cc2)[C@@H]3CO)cc1	-9.7[16.7 µM]	-5.9	nt	nt	6.4
CCCS(=O)(=O)c1c(S(=O)(=O)CCC)c2c(C)cccn2c1C(=O)N/N=C/c1cc(O)cc(O)c1	nt	1.1	1.6	-20.9*	-0.5
CC1(C(=O)OCC(=O)Nc2nc(-c3ccc(F)c(F)c3)cs2)CC1(Cl)Cl (centres undefined)	-8.4	-1.6	5.9	-27.5*	-4.6
CCc1c(-c2ccccc2F)ncn1Cc1cccc(-c2ccccc2)c1	nt	59.3*	0.6	-28.6	nt
C[C@@H]1CN([C@@H](C)CO)S(=O)(=O)c2ccc(C3=CCCC3)cc2O[C@@H]1CN(C)Cc1ccccc1F	10.6[16.7 µM]	-17.0	0.2	-1.9	89.6*
COC(=O)c1ccc(CCc2cc(O)ccc2O)cc1	-1.6	nt	nt	nt	nt
O=S(=O)(c1ccccc1)N1CCCCN2[C@@H](CO)[C@H](c3ccc(C#Cc4ccccc4)cc3)[C@@H]2C1	-16.2[16.7 µM]	22.4*	-0.1	2.2	1.8
CO[C@@H]1CN(C)C(=O)c2ccc(NC(=O)C3CC3)cc2OC[C@H](C)N(Cc2ccc(F)cc2)C[C@H]1C	23.9[16.7 µM]	-12.6	-0.2	-4.7	86.0*
CCC(=O)N(C)C[C@H]1Oc2cc(-c3ccccc3F)ccc2S(=O)(=O)N([C@H](C)CO)C[C@H]1C	-6.6	24.5*!	-1.3	-5.0	0.0
Cc1nn(-c2ccccc2)c(C)c1NC(=O)COc1ccc(C#N)cc1	-0.8	nt	0.0	10.2	2.9
CCCn1c(=N)n(CC(=O)C(C)(C)C)c2ccccc21	0.5	nt	nt	nt	7.9
CSc1ccc(S(=O)(=O)Nc2ccc(F)cc2)cc1	120.5*	nt	nt	nt	nt
